In PubChem BioAssay AID624079 (The Scripps Research Institute Molecular Screening Center, 2012):
Values joined by “and” are separate entries in the source; they are usually repeats but may differ in a detail not shown here. Equal entries are not always repeated.

Target: metallo-beta-lactamase VIM-2 (Pseudomonas aeruginosa)
Assay: inhibition of VIM-2 nitrocefin cleavage – biochemical, absorbance, probe candidates and analogs, late-stage follow-up (AID 624079)
Details: purified VIM-2, nitrocefin hydrolysis, epi-absorbance
In short: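 Material: purified VIM-2 enzyme; input: 0.132 nM enzyme; timing: 15 min preincubation, 25 min nitrocefin hydrolysis, 25 °C, EDTA stop; technique: hydrolysis product quenching plate fluorescence, 480 nm excitation, 530 nm emission; measure: four-parameter IC50 from OD-converted fluorescence; probe or stimulus: nitrocefin at 60 µM; dosing: dilution series with 60 µM top concentration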

CN1CCN(NC(=O)CN2C(=O)/C(=C/c3c(Cl)cccc3Cl)SC2=S)CC1 was tested, and the IC50 was 3.98 µM and 4.55 µM.
CN1CCN(NC(=O)CN2C(=O)/C(=C/c3c(Cl)ccc(Cl)c3Cl)SC2=S)CC1 showed an IC50 of 0.548 µM.
